From ChEMBL document CHEMBL1150597, “Syntheses of two cytotoxic sinapyl alcohol derivatives and isolation of four new related compounds from Ligularia nelumbifolia” (J Nat Prod, 2002)

Key:
Format in all cases: functional, cell-based
KB = assay: Cytotoxicity against human KB cells after 72 hrs
Procedure, shortened: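 KB cells from the American Type Culture Collection; growth monitored after 72 h incubation with compound. IC50 taken as the drug concentration giving 50% growth inhibition.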

A549 = assay: Cytotoxicity against human A549 cells by SRB assay
HL-60 = assay: Cytotoxicity against human HL60 cells by SRB assay

Compound	IC50 (KB) [µM]	IC50 (A549) [µM]	IC50 (HL-60) [µM]
COc1cc(/C=C/CO)cc(OC)c1OCc1ccccc1	860		
COc1cc(/C=C/C=O)cc(OC)c1OCc1ccccc1	640		
COc1cc(/C=C/CO)cc(OC)c1OCC=C(C)C	7.8		
COc1cc(/C=C/C=O)cc(OC)c1OC/C=C(\C)CCC=C(C)C [NELUMAL A]	2.6	22	12
COc1cc(/C=C/CO)cc(OC)c1OC/C=C(\C)CCC=C(C)C [NELUMOL A]	3	34	6.7
